This is one part of a sample in which hits are shown more often than they occur.
RORa inhibitor = blocks the human nuclear receptor RORA | P35398 | CHO-K1 Gal4-RORA LBD luciferase reporter, luminescence | inhibition, % at 10 µM | hit rate 0.43% among 65,000 | AID 561;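 active = inhibition above the mean of all tested compounds plus 3 SD, cut at about 52% in these data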;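 note: 0% = RORA-transfected cells with DMSO and 100% = mock-transfected cells lacking RORA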
Target sequence (P35398 whole entry, looked up, the tested form may be a part): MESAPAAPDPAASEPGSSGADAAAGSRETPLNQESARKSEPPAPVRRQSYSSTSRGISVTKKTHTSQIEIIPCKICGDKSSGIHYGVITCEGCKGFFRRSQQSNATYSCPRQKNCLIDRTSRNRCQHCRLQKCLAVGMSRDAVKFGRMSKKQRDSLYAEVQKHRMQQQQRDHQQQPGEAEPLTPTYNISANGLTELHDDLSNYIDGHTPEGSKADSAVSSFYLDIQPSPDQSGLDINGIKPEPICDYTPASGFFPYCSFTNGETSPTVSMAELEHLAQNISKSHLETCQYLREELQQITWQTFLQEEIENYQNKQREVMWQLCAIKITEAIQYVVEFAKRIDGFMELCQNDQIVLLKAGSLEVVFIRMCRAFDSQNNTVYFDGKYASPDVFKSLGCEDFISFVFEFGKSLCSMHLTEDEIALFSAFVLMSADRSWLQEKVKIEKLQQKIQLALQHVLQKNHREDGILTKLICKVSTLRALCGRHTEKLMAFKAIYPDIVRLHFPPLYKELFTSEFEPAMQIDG
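Material: transiently transfected CHO-K1 cells, Gal4-DBD/human RORA-LBD fusion plus 5xGal4-luciferase reporter; doses: single concentration per compound, 10 µM final; incubation: 20 h at 37 °C; detection: luminescence from basal luciferase reporter expression; read-out: % inhibition of basal luciferase versus +RORA/-RORA DMSO controls; replication: tested once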
An asterisk follows results filed as active.

SMILES	RORa inhibitor
O=C(Nc1ccccc1)NC1(C(=O)N2CCN(c3ncccn3)CC2)CCCCC1	-16
CCOC(=O)C1CCN(c2ncnc3c2cnn3-c2ccc(Cl)cc2)CC1	66*
CCc1nnc2c3cnn(-c4ccc(C)c(C)c4)c3ncn12	-57
COc1ccc(C(=O)Cn2c(N3CCOCC3)nc3ccccc32)cc1OC	19
CCOC(=O)N1CCC(NC(=O)Cn2cc3c(n2)CCCC3)CC1	-6
Cc1cc(/C=N/n2cnnc2)c(C)n1-c1ccc(OCc2ccccc2F)cc1	62*
O=C(c1ccccc1)C(CCC(CN1CCOCC1)C(=O)c1ccccc1)CN1CCOCC1 (stereo unspecified)	56*
O=C(Nc1ccc(CN2CCOCC2)cc1)c1cccc(F)c1	-37
Cc1ccccc1S(=O)(=O)Cc1ccc(C(=O)NCCCOC(C)C)o1	17
Cc1nn(CC(=O)Nc2nnc(CC(=O)N3CCCC3)s2)c(=O)c2ccccc12	-12
Cc1ccc(-c2nc(CS(=O)CC(=O)NCc3ccccc3)c(C)o2)cc1 (stereo unspecified)	-13
O=C(N1CCN(Cc2ccc3c(c2)OCO3)CC1)C12CC3CC(CC(C3)C1)C2	8
CCN(CC)S(=O)(=O)c1ccc2c(c1)c(=O)c(C(=O)N1CCN(c3ccccc3)CC1)cn2C	0
CCn1c(=O)cc(NC2=NCC(C)CN2c2cccc(Cl)c2)n(C)c1=O (stereo unspecified)	0
Cn1nnc(NC(=O)CSc2ccc(Cl)cc2)n1	-10
Cc1ccc(-c2nc(-c3ccccn3)no2)cc1Cl	81*
CCN(CC)C(=O)N1CCC(NC(=O)c2ccccc2)CC1	-3
Cc1nnc(C)n1/N=C/C=C/c1ccccc1	3
COc1ccc(-n2nnc3c(SCC(=O)NCc4ccco4)ncnc32)cc1	3
Cn1c(=O)oc2cc(S(=O)(=O)NCC3CCCO3)ccc21 (stereo unspecified)	-16
COc1ccc2oc(=O)c(C(=O)N3CCc4ccccc43)cc2c1	11
CN(C)c1ccc(-c2ccccc2)nn1	-56
Cc1nnc(Sc2nc(Sc3nnc(C)s3)nc(N3CCN(C)CC3)n2)s1	93*
COc1ccccc1CCC(=O)Nc1nc2ccccc2[nH]1	-19
Cc1nn(-c2nc3ccccc3s2)c(C)c1Oc1ccccc1O	-66
SMILES	RORa inhibitor
CCCn1c(C)cc(C(=O)CN2C(=O)c3ccccc3C2=O)c1C	-55
OC1CCCCC1Sc1nc2ccccc2s1 (stereo unspecified)	-30
Nc1ccc2oc(-c3cc(Br)ccc3Cl)nc2c1	58*
CCCCC(=O)Nc1ccc(N2CCN(C(=O)CC)CC2)cc1	10
Nc1nc(-c2ccc3c(c2)OCCO3)cs1	-50
CC1CCN(c2ccc(C(=O)O)cc2N)CC1	14
O=C(NCC12CC3CC(CC(C3)C1)C2)c1cc2n(n1)C(C(F)(F)F)CC(c1ccco1)N2 (stereo unspecified)	-5
O=C(NCc1ccco1)Nc1ccc(Br)cc1Cl	-57
Clc1ccc(OCCN2CCN(c3ncnc4sccc34)CC2)cc1	81*
NC(=O)CC1NC(=O)c2ccccc21 (stereo unspecified)	-2
c1ccc(N2CCN(c3ccccc3)C2c2cccs2)cc1	-58
Cc1cccc(-n2c(CNC(=O)c3ccccc3)nnc2SCC(=O)Nc2nccs2)c1	-7
CCn1c(-c2ccc(N(C)C)cc2)nc2ccccc21	-88
CC1CCCC(C)N1C(=O)c1cc(-c2cccs2)on1 (stereo unspecified)	-61
COc1ccc(CCNC(=O)C2CCCN(C(=O)N(C)C)C2)c(OC)c1 (stereo unspecified)	-14
CC1(C)CC(=O)C=C(Nc2ccc(S(N)(=O)=O)cc2)C1	8
COc1ccc(NC(=O)c2cc3ccccc3o2)cc1	-53
COCCNS(=O)(=O)c1cccc2cccnc12	-8
COc1ccc(N/C=C2\CCOC2=O)cc1	30
CN=c1scc(C)n1/N=C/c1ccc(O)cc1O	63*
CC(=O)CC1OC(=O)C(Br)=C1NCc1ccccc1 (stereo unspecified)	63*
COc1ccc(CCNc2ncnc3c2oc2ccccc23)cc1OC	84*
O=C(Nc1ccc2c(c1)OCO2)c1cccc(F)c1	-52
COc1cc(-c2nnc3sc(-c4cccnc4)nn23)cc(OC)c1OC	15
CN1C=CC(=C2C(=O)c3ccccc3C2=O)C=C1	-52
SMILES	RORa inhibitor
CCOc1ccc(S(=O)(=O)n2cnc3cc(C)c(C)cc32)cc1	66*
CCn1c2ccc(CC(=O)O)cc2c2cc(CC(=O)O)ccc21	3
COC(=O)Cn1ncn2c(cc3oc(C)cc32)c1=O	-34
CC1CCc2cc(F)cc3c(O)c(C(=O)Nc4cnccn4)c(=O)n1c23 (stereo unspecified)	20
COc1ccc(-c2noc(-c3ccccc3Cl)n2)cc1OC	-82
CCC(C)NC(=O)c1cc(-c2ccc(OC)cc2)on1 (stereo unspecified)	-60
